Measurements reported in ChEMBL document CHEMBL4828740, “Discovery of Quinoxaline-Based P1-P3 Macrocyclic NS3/4A Protease Inhibitors with Potent Activity against Drug-Resistant Hepatitis C Virus Variants” (J Med Chem, 2021).

Key:
Hepatitis C virus [1] = assay: Antiviral activity against HCV genotype 1b harboring A156T mutant infected in human Huh7 cells incubated for 96 hrs by luciferase assay; assay type: functional, organism-based, Hepacivirus hominis; conditions: subtype 1b, Huh-7, 96 h
Summary of the method: (§1)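 Con1 (GT-1b) luciferase reporter replicon carrying the H77 (GT-1a) NS3 protease region, with the mutation introduced by megaprimer site-directed mutagenesis. Cured Huh7 cells were grown in DMEM with 10% heat-inactivated FBS and 0.1 mM non-essential amino acids, electroporated with replicon RNA transcripts, and kept with serially diluted inhibitor. EC50 was taken directly from the inhibition curves.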

[2] = molecular target: T1, Hepatitis C virus serine protease, NS3/NS4A (Hepatitis C virus, UniProt A3EZI9+D2K2A8); assay: Inhibition of HCV GT-1a NS3/4a protease using Ac-DE-D(Edans)-EE-Abu-c-[COO]-AS-K(Dabcy1)-NH2 preincubated for 1 hr followed by substrate addition; assay type: protein complex, Hepatitis C virus subtype 1a
[3] = molecular target: T1, Hepatitis C virus serine protease, NS3/NS4A; assay: Inhibition of HCV GT-3a NS3/4a protease using Ac-DE-D(Edans)-EE-Abu-c-[COO]-AS-K(Dabcy1)-NH2 preincubated for 1 hr followed by substrate addition; assay type: protein-complex assay, Hepatitis C virus subtype 3a
Hepatitis C virus [4] = assay: Antiviral activity against HCV genotype 1b infected in human Huh7 cells incubated for 96 hrs by luciferase assay; assay type: functional, organism-based, Hepacivirus hominis; conditions: Huh-7, 96 h
Summary of the method: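 Con1 (GT-1b) luciferase reporter replicon carrying the H77 (GT-1a) NS3 protease region, either WT or with A156T or D168A introduced by megaprimer mutagenesis. Cured Huh7 cells grown in DMEM with 10% heat-inactivated FBS and 0.1 mM non-essential amino acids. Cells electroporated with replicon RNA and kept with serially diluted inhibitor.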

Hepatitis C virus [5] = assay: Antiviral activity against HCV genotype 1b harboring D168A mutant infected in human Huh7 cells incubated for 96 hrs by luciferase assay; assay type: functional, organism-based, Hepacivirus hominis; conditions: subtype 1b, Huh-7, 96 h; summary of the method: as §1

Row | SMILES | EC50 (Hepatitis C virus [1]) [nM] | Ki [2] [nM] | Ki [3] [nM] | EC50 (Hepatitis C virus [4]) [nM] | EC50 (Hepatitis C virus [5]) [nM]
1 | COc1ccc2nc(O[C@@H]3C[C@H]4C(=O)N[C@]5(C(=O)NS(=O)(=O)C6(C)CC6)C[C@H]5/C=C/CCCCC[C@H](NC(=O)O[C@H](C)C(F)(F)F)C(=O)N4C3)c(C(F)(F)F)nc2c1 | 30 | 2.8 | 490 | 1.6 | 7.3
2 | COc1ccc2nc(O[C@@H]3C[C@H]4C(=O)N[C@]5(C(=O)NS(=O)(=O)C6(C)CC6)C[C@H]5/C=C/CCCCC[C@H](NC(=O)O[C@@H](C)C5CC5)C(=O)N4C3)c(C(F)(F)F)nc2c1 | 18 | 10 | 412 | 3.3 | 18
3 | COc1ccc2nc(C)c(O[C@@H]3C[C@H]4C(=O)N[C@]5(C(=O)NS(=O)(=O)C6(C)CC6)C[C@H]5/C=C/CCCCC[C@H](NC(=O)O[C@@H]5CCC[C@H]5F)C(=O)N4C3)nc2c1 | 12 | 2.3 | 216 | 0.4 | 43
4 | COc1ccc2nc(C)c(O[C@@H]3C[C@H]4C(=O)N[C@]5(C(=O)NS(=O)(=O)C6(C)CC6)C[C@H]5/C=C/CCCCC[C@H](NC(=O)O[C@@H](C)C5CC5)C(=O)N4C3)nc2c1 | 128 | 1.8 | – | 5.3 | 10
5 | COc1ccc2nc(C)c(O[C@@H]3C[C@H]4C(=O)N[C@]5(C(=O)NS(=O)(=O)C6(C)CC6)C[C@H]5/C=C/CCCCC[C@H](NC(=O)O[C@H](C)C(C)C)C(=O)N4C3)nc2c1 | 7.7 | 1.5 | – | 0.3 | 1.9
6 | COc1ccc2nc(O[C@@H]3C[C@H]4C(=O)N[C@]5(C(=O)NS(=O)(=O)C6(C)CC6)C[C@H]5/C=C/CCCCC[C@H](NC(=O)OC5(C)CC5)C(=O)N4C3)c(C(F)(F)F)nc2c1 | 99 | 11 | – | 5.8 | 14
7 | CCc1nc2ccc(OC)cc2nc1O[C@@H]1C[C@H]2C(=O)N[C@]3(C(=O)NS(=O)(=O)C4CC4)C[C@H]3/C=C/CCCCC[C@H](NC(=O)OC(C)(C)C)C(=O)N2C1 | – | – | – | – | 6.3
8 | COc1ccc2nc(O[C@@H]3C[C@H]4C(=O)N[C@]5(C(=O)NS(=O)(=O)C6(C)CC6)C[C@H]5/C=C/CCCCC[C@H](NC(=O)O[C@H](C)C5CC5)C(=O)N4C3)c(C(F)(F)F)nc2c1 | 44 | 12 | – | 2.6 | 19
9 | COc1ccc2nc(O[C@@H]3C[C@H]4C(=O)N[C@]5(C(=O)NS(=O)(=O)C6(C)CC6)C[C@H]5/C=C/CCCCC[C@H](NC(=O)OC5CC(F)(F)C5)C(=O)N4C3)c(C(F)(F)F)nc2c1 | 35 | 11 | – | 3.2 | 6.9
10 | COc1ccc2nc(O[C@@H]3C[C@H]4C(=O)N[C@]5(C(=O)NS(=O)(=O)C6(C)CC6)C[C@H]5/C=C/CCCCC[C@H](NC(=O)OCC5(C)CC5)C(=O)N4C3)c(C(F)(F)F)nc2c1 | 41 | 2.9 | – | 5.7 | 8.3
11 | COc1ccc2nc(C)c(O[C@@H]3C[C@H]4C(=O)N[C@]5(C(=O)NS(=O)(=O)C6(C)CC6)C[C@H]5/C=C/CCCCC[C@H](NC(=O)O[C@@H](C)C(C)C)C(=O)N4C3)nc2c1 | 7 | 1.9 | – | 0.6 | 3.6
12 | COc1ccc2nc(C)c(O[C@@H]3C[C@H]4C(=O)N[C@]5(C(=O)NS(=O)(=O)C6(C)CC6)C[C@H]5/C=C/CCCCC[C@H](NC(=O)OC(C)C)C(=O)N4C3)nc2c1 | – | 2.1 | – | – | –
13 | COc1ccc2nc(O[C@@H]3C[C@H]4C(=O)N[C@]5(C(=O)NS(=O)(=O)C6(C)CC6)C[C@H]5/C=C/CCCCC[C@H](NC(=O)O[C@H](C)C(C)C)C(=O)N4C3)c(C(F)(F)F)nc2c1 | 45 | 3 | – | 2.1 | 6.3
14 | COc1ccc2nc(O[C@@H]3C[C@H]4C(=O)N[C@]5(C(=O)NS(=O)(=O)C6(C)CC6)C[C@H]5/C=C/CCCCC[C@H](NC(=O)OCC(C)(C)C)C(=O)N4C3)c(C(F)(F)F)nc2c1 | 158 | 2.9 | – | 4.9 | 14
15 | COc1ccc2nc(C)c(O[C@@H]3C[C@H]4C(=O)N[C@]5(C(=O)NS(=O)(=O)C6(C)CC6)C[C@H]5/C=C/CCCCC[C@H](NC(=O)OC5CC(F)(F)C5)C(=O)N4C3)nc2c1 | 5.3 | 0.6 | – | 0.6 | 4.1
16 | COc1ccc2nc(O[C@@H]3C[C@H]4C(=O)N[C@]5(C(=O)NS(=O)(=O)C6(C)CC6)C[C@H]5/C=C/CCCCC[C@H](NC(=O)OCC(C)C)C(=O)N4C3)c(C(F)(F)F)nc2c1 | 91 | 4 | – | 4.8 | 15
17 | COc1ccc2nc(O[C@@H]3C[C@H]4C(=O)N[C@]5(C(=O)NS(=O)(=O)C6(C)CC6)C[C@H]5/C=C/CCCCC[C@H](NC(=O)OC5C[C@@H]6C[C@@H]6C5)C(=O)N4C3)c(C(F)(F)F)nc2c1 (stereo not given in full) | 70 | 0.2 | 170 | – | 2.1
18 | COc1ccc2nc(C)c(O[C@@H]3C[C@H]4C(=O)N[C@]5(C(=O)NS(=O)(=O)C6(C)CC6)C[C@H]5/C=C/CCCCC[C@H](NC(=O)O[C@H](C)C5CC5)C(=O)N4C3)nc2c1 | 11 | 1.5 | – | 0.3 | 3.7
19 | COc1ccc2nc(C)c(O[C@@H]3C[C@H]4C(=O)N[C@]5(C(=O)NS(=O)(=O)C6(C)CC6)C[C@H]5/C=C/CCCCC[C@H](NC(=O)O[C@@H](C)C(F)(F)F)C(=O)N4C3)nc2c1 | 8.1 | 0.7 | – | 0.8 | –
20 | COc1ccc2nc(O[C@@H]3C[C@H]4C(=O)N[C@]5(C(=O)NS(=O)(=O)C6(C)CC6)C[C@H]5/C=C/CCCCC[C@H](NC(=O)O[C@@H]5CCC[C@H]5F)C(=O)N4C3)c(C(F)(F)F)nc2c1 | 35 | 8 | – | 0.2 | 2.3
21 | CCC1(OC(=O)N[C@H]2CCCCC/C=C/[C@@H]3C[C@@]3(C(=O)NS(=O)(=O)C3(C)CC3)NC(=O)[C@@H]3C[C@@H](Oc4nc5cc(OC)ccc5nc4C)CN3C2=O)CCCC1 | 8.3 | 1.3 | – | 1.6 | 4.7
22 | COc1ccc2nc(C)c(O[C@@H]3C[C@H]4C(=O)N[C@]5(C(=O)NS(=O)(=O)C6(C)CC6)C[C@H]5/C=C/CCCCC[C@H](NC(=O)OC5(C)CCC5)C(=O)N4C3)nc2c1 | 4.2 | 1.4 | – | 0.5 | 3.4
23 | COc1ccc2nc(C)c(O[C@@H]3C[C@H]4C(=O)N[C@]5(C(=O)NS(=O)(=O)C6(C)CC6)C[C@H]5/C=C/CCCCC[C@H](NC(=O)OCC5(C)CC5)C(=O)N4C3)nc2c1 | 8.5 | 0.7 | – | 0.8 | 3.8
24 | COc1ccc2nc(C)c(O[C@@H]3C[C@H]4C(=O)N[C@]5(C(=O)NS(=O)(=O)C6(C)CC6)C[C@H]5/C=C/CCCCC[C@H](NC(=O)OC5CCCC5)C(=O)N4C3)nc2c1 | – | 1.1 | 120 | 0.1 | 1.9
25 | COc1ccc2nc(C)c(O[C@@H]3C[C@H]4C(=O)N[C@]5(C(=O)NS(=O)(=O)C6(C)CC6)C[C@H]5/C=C/CCCCC[C@H](NC(=O)OC5(C)CC5)C(=O)N4C3)nc2c1 | 12 | 4.4 | – | 0.3 | 3.5
26 | COc1ccc2nc(O[C@@H]3C[C@H]4C(=O)N[C@]5(C(=O)NS(=O)(=O)C6(C)CC6)C[C@H]5/C=C/CCCCC[C@H](NC(=O)OCC5(C(F)(F)F)CC5)C(=O)N4C3)c(C(F)(F)F)nc2c1 | 43 | 3.5 | – | 1.2 | 4.6
